Data reported in ChEMBL document CHEMBL2407068, “Tropolones as lead-like natural products: the development of potent and selective histone deacetylase inhibitors” (ACS Med Chem Lett, 2013).

Tests used:
Histone deacetylase 4 = Histone deacetylase 4 (Homo sapiens, UniProt P56524); assay: Inhibition of human recombinant HDAC4 by Michaelis-Menten equation analysis
BXPC-3 = assay: Cytotoxicity against human BxPC3 cells after 72 hrs by MTS assay; type: functional; settings: BXPC-3, 72 h
HuT78 = assay: Cytotoxicity against human HUT78 cells after 72 hrs by MTS assay; type: functional; settings: HuT78, 72 h
Histone deacetylase 1 = Histone deacetylase 1 (Homo sapiens, UniProt Q13547); assay: Inhibition of human recombinant HDAC1 by Michaelis-Menten equation analysis
Histone deacetylase 2 = Histone deacetylase 2 (Homo sapiens, UniProt Q92769); assay: Inhibition of human recombinant HDAC2 by Michaelis-Menten equation analysis
HCT-116 = assay: Cytotoxicity against human HCT116 cells after 72 hrs by MTS assay; type: functional; settings: HCT-116, 72 h
[1] = target: T1, Protein deacetylase HDAC6 (Homo sapiens, UniProt Q9UBN7); assay: Inhibition of human recombinant HDAC6 by Michaelis-Menten equation analysis
T1 sequence (Q9UBN7 whole entry): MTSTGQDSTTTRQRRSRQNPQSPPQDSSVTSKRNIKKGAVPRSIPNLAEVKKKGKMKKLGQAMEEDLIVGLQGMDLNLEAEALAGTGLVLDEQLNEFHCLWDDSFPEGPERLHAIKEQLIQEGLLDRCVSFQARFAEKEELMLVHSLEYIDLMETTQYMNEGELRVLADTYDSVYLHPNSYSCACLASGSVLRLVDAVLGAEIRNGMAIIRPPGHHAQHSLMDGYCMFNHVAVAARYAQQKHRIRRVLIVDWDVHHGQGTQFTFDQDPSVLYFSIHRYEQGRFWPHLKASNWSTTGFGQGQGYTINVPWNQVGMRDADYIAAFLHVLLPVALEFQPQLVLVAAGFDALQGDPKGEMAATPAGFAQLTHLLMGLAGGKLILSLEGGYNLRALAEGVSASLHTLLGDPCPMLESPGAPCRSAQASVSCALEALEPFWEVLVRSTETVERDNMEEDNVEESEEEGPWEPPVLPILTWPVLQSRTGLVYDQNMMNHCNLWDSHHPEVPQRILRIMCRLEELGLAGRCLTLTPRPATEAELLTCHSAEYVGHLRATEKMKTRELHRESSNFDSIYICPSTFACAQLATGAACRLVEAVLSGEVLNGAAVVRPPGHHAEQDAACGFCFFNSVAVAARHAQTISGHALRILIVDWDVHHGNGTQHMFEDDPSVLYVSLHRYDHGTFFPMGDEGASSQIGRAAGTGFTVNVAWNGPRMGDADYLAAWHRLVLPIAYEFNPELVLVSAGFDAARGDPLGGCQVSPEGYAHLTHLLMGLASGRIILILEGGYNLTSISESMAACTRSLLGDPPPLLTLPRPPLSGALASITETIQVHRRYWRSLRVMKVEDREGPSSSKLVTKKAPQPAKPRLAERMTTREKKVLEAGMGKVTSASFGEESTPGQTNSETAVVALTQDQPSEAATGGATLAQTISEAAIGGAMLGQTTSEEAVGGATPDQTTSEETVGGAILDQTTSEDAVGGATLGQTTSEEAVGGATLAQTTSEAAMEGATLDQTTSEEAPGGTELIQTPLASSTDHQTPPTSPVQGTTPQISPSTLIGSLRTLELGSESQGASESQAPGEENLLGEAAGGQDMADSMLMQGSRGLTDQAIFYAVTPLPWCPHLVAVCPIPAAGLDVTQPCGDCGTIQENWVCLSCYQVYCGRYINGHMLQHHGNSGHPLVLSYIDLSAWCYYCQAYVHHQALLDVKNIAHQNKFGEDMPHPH

Histone deacetylase 8 [2] = target: T2, Histone deacetylase 8 (Homo sapiens, UniProt Q9BY41); assay: Inhibition of human recombinant HDAC8 by Michaelis-Menten equation analysis
T2 sequence (Q9BY41 whole entry): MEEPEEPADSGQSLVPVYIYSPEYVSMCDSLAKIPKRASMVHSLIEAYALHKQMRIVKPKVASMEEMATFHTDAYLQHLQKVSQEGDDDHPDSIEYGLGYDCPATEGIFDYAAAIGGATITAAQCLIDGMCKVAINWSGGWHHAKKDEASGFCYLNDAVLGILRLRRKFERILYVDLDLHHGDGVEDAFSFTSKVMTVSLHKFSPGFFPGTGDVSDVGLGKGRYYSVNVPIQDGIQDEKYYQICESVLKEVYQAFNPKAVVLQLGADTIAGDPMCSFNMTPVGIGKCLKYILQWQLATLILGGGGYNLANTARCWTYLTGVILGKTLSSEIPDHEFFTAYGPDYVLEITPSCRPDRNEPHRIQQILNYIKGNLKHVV

Histone deacetylase 5 = Histone deacetylase 5 (Homo sapiens, UniProt Q9UQL6); assay: Inhibition of human recombinant HDAC5 by Michaelis-Menten equation analysis
Jurkat = assay: Cytotoxicity against human Jurkat cells after 72 hrs by MTS assay; type: functional
Liver = assay: Half life in mouse liver microsomes assessed as gluconoride formation at 0.4 ug/mL by HPLC-MS analysis in presence of UDPGA; type: ADME, Microsome
Outline: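 Mouse liver microsome incubation run for phase II conjugation, with UDPGA added. Half-life was determined, and the glucuronide conjugate was detected by mass spectrometry.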

[3] = Cytotoxicity against HDF after 72 hrs by MTS assay; settings: human, HDF cells
Homo sapiens [4] = species on record: Homo sapiens; assay: Selectivity ratio of Ki for human recombinant HDAC8 to Ki for human recombinant HDAC2
Homo sapiens [5] = species on record: Homo sapiens; assay: Selectivity ratio of Ki for human recombinant HDAC6 to Ki for human recombinant HDAC2
Homo sapiens [6] = species on record: Homo sapiens; assay: Selectivity ratio of Ki for human recombinant HDAC1 to Ki for human recombinant HDAC2
Homo sapiens [7] = species on record: Homo sapiens; assay: Selectivity ratio of Ki for human recombinant HDAC5 to Ki for human recombinant HDAC2
Homo sapiens [8] = species on record: Homo sapiens; assay: Selectivity ratio of Ki for human recombinant HDAC4 to Ki for human recombinant HDAC2
Histone deacetylase 8 [9] = target: T2, Histone deacetylase 8; assay: Competitive inhibition of human recombinant HDAC8 by Michaelis-Menten equation analysis
[10] = Half life in mouse liver microsomes at 0.4 ug/mL by HPLC-MS analysis in presence of NADPH; type: ADME, Microsome

Sequence of Histone deacetylase 1 (Q13547 whole entry): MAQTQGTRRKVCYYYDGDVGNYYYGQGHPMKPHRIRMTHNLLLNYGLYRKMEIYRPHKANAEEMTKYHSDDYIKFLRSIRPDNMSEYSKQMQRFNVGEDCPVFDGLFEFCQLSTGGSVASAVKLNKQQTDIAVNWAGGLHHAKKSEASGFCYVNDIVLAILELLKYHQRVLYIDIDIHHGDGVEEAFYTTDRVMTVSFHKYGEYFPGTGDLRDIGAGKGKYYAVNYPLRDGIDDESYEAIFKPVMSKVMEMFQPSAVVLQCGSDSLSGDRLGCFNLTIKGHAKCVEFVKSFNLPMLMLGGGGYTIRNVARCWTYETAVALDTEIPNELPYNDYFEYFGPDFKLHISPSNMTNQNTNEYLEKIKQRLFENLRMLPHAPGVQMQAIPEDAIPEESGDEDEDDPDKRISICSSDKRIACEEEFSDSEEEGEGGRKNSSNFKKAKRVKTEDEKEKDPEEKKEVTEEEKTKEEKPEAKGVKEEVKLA
Sequence of Histone deacetylase 5 (Q9UQL6 whole entry): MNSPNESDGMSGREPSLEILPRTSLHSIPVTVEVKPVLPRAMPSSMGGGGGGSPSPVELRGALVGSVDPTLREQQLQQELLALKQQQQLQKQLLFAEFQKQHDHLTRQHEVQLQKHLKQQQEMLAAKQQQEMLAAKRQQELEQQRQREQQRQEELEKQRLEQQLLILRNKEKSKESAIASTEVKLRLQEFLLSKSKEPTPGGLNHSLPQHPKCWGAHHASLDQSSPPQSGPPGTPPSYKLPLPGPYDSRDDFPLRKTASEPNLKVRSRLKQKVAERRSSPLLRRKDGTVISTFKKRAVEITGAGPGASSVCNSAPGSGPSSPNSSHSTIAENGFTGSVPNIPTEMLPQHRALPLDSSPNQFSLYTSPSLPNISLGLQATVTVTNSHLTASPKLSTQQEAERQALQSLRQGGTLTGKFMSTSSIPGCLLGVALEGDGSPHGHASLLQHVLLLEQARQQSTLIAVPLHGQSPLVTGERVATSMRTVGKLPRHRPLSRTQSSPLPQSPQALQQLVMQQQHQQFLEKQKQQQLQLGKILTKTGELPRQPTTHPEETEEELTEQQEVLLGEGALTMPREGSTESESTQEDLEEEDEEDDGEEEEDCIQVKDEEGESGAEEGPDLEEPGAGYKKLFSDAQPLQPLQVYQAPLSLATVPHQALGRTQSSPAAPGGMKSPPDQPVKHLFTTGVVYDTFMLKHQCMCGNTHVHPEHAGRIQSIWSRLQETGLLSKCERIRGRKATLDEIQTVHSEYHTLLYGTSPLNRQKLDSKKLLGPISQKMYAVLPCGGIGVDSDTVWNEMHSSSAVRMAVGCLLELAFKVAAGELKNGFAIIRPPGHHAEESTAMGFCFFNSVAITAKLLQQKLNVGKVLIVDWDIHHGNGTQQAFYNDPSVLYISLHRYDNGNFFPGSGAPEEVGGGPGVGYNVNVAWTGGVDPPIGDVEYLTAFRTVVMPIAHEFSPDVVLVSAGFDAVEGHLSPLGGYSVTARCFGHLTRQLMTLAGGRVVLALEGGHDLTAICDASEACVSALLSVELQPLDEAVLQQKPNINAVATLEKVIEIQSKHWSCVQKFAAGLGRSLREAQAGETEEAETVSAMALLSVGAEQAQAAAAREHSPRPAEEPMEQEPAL
Sequence of Histone deacetylase 2 (Q92769 whole entry): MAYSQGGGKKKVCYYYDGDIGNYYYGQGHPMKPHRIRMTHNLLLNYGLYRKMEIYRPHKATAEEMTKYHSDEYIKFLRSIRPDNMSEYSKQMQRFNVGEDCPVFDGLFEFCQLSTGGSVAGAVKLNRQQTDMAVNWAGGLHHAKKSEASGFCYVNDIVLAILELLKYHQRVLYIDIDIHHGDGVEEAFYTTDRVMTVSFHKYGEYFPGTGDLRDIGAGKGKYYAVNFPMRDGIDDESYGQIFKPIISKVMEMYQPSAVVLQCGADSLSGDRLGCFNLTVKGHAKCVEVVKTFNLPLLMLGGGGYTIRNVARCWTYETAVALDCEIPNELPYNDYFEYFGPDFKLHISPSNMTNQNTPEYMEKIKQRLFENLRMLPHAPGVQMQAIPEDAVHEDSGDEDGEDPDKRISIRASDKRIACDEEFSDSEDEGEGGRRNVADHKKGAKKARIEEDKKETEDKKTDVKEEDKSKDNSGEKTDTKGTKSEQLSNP
Sequence of Histone deacetylase 4 (P56524 whole entry): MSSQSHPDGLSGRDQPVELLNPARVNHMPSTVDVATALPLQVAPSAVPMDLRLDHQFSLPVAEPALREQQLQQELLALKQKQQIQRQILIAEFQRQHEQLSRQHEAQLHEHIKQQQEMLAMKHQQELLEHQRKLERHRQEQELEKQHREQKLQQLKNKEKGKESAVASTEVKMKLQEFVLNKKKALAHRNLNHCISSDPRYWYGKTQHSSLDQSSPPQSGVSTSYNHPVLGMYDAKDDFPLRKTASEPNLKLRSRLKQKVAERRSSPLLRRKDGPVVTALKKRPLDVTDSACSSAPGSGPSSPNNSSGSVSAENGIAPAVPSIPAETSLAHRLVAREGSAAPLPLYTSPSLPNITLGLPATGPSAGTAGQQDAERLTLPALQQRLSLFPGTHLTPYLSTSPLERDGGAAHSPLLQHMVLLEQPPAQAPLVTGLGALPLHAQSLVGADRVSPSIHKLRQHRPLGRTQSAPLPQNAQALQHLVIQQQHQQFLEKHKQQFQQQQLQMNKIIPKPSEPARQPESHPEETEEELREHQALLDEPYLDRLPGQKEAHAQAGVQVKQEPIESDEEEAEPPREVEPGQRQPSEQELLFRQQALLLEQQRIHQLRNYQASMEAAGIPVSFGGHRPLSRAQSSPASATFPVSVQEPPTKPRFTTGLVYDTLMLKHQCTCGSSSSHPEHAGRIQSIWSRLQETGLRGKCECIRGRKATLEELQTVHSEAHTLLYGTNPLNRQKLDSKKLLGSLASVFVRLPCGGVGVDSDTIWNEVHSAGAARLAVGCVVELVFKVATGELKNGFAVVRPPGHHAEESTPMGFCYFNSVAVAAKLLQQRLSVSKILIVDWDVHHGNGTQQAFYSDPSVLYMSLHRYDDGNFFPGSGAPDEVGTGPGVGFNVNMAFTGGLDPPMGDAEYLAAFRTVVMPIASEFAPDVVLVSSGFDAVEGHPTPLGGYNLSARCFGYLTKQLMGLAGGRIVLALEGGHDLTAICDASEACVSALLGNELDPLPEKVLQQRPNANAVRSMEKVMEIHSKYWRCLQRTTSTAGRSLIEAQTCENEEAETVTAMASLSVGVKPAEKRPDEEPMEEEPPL

| Structure (SMILES) | Ki (Histone deacetylase 4) [µM] | Ki (Histone deacetylase 1) [nM] | Ki (Histone deacetylase 2) [nM] | Ki [1] [nM] | Ki (Histone deacetylase 8 [2]) [nM] | Ki (Histone deacetylase 5) [nM] | t1/2 (Liver) [h] | Ratio Ki (Homo sapiens [4]) | Ratio Ki (Homo sapiens [5]) | Ratio Ki (Homo sapiens [6]) | Ratio Ki (Homo sapiens [7]) | Ratio Ki (Homo sapiens [8]) | Ki (Histone deacetylase 8 [9]) [nM] | half-life at 0.4 ug/mL [10] [min] | GI50 (BXPC-3) [µM] | GI50 (HuT78) [µM] | GI50 (HCT-116) [µM] | GI50 (Jurkat) [nM] | GI50 at 72 h [3] [µM] |
| --- | --- | --- | --- | --- | --- | --- | --- | --- | --- | --- | --- | --- | --- | --- | --- | --- | --- | --- | --- |
| CC(C)c1cccc(=O)c(O)c1 [HINOKITIOL] | > 20 | > 2500 | 15.4 | > 2500 | 178 | > 2500 | > 1 |  |  |  |  |  |  |  | 19 | 4.99 | 6.92 | 1100 | > 100 |
| COc1ccc(-c2ccccc(O)c2=O)c(OC)c1OC | > 20 | > 2500 | 0.23 | > 2500 | 124 | > 2500 | > 1 | > 100 | > 100 | > 100 | > 100 | > 100 |  |  | 21 | 4.74 | 35 | 1860 | > 100 |
| O=c1cc(-c2ccccc2)cccc1O | 10.9 | > 2500 | 0.06 | > 2500 | 1.47 | > 2500 | > 1 |  |  |  |  |  |  |  | 18.5 | 4.14 | 53.4 | 670 | > 100 |
| CC(C)(C)c1cccc(O)c(=O)c1 | 0.806 | > 2500 | 0.13 | > 2500 | 12.8 | > 2500 | > 1 | > 100 | > 100 | > 100 | > 100 | > 100 |  |  | 43 | 13.1 | 62.6 | 4450 | > 100 |
| COc1ccc(OC)c(-c2cccc(O)c(=O)c2)c1 | 11.2 | > 2500 | 0.51 | > 2500 | 266 | > 2500 | > 1 | > 100 | > 100 | > 100 | > 100 | > 100 |  |  | 34.8 | 17.1 | > 100 | 5890 | > 100 |
| O=C(CCCCCCC(=O)Nc1ccccc1)NO [VORINOSTAT] |  |  |  |  |  |  |  |  |  |  |  |  |  | 28 | 5.56 | 2.1 | 2.5 | 900 | 18.9 |
| COc1cccc(C(C)C)cc1=O | 11.6 | > 2500 | > 2500 | > 2500 | 7.87 | > 2500 | > 1 |  |  |  |  |  |  |  | > 100 | > 100 | > 100 | > 100000 | > 100 |
| CCC(C)c1cccc(O)c(=O)c1 (centres undefined) | 6.11 | > 2500 | 0.22 | > 2500 | 2.27 | > 2500 | > 1 |  |  |  |  |  |  |  | 104 | 3.25 | 26.9 | 590 | > 100 |
| O=c1cc(C2CCCC2)cccc1O | 0.99 | > 2500 | 0.04 | > 2500 | 123 | > 2500 | > 1 | > 100 | > 100 | > 100 | > 100 | > 100 |  |  | 180 | 11.4 | > 100 | 6300 | > 100 |

Continued, in another order:

| Ki (Histone deacetylase 4) [µM] | Ki (Histone deacetylase 1) [nM] | Ki (Histone deacetylase 2) [nM] | Ki [1] [nM] | Ki (Histone deacetylase 8 [2]) [nM] | Ki (Histone deacetylase 5) [nM] | t1/2 (Liver) [h] | Ratio Ki (Homo sapiens [4]) | Ratio Ki (Homo sapiens [5]) | Ratio Ki (Homo sapiens [6]) | Ratio Ki (Homo sapiens [7]) | Ratio Ki (Homo sapiens [8]) | Ki (Histone deacetylase 8 [9]) [nM] | half-life at 0.4 ug/mL [10] [min] | Structure (SMILES) | GI50 (BXPC-3) [µM] | GI50 (HuT78) [µM] | GI50 (HCT-116) [µM] | GI50 (Jurkat) [nM] | GI50 at 72 h [3] [µM] |
| --- | --- | --- | --- | --- | --- | --- | --- | --- | --- | --- | --- | --- | --- | --- | --- | --- | --- | --- | --- |
| > 20 | > 2500 | 0.26 | 527 | 1.09 | > 2500 | > 1 |  |  |  |  |  | 0.53 | 93 | O=c1c(O)ccccc1-c1ccccc1 | 29.4 | 7.83 | 15.2 | 3330 | 96.5 |
| 8.36 | > 2500 | 0.12 | > 2500 | 2.38 | > 2500 | > 1 |  |  |  |  |  |  |  | COc1ccc(-c2cccc(O)c(=O)c2)cc1 | 91.6 | 8.95 | 43.7 | 4620 | > 100 |
| > 20 | > 2500 | 0.25 | > 2500 | 186 | > 2500 | > 1 | > 100 | > 100 | > 100 | > 100 | > 100 |  |  | O=c1c(O)ccccc1-c1ccc2ccccc2c1 | 17.1 | 4.11 | 32.1 | 1150 | 93.1 |
| > 20 | > 2500 | 0.81 | > 2500 | 83.8 | > 2500 | > 1 | > 100 | > 100 | > 100 | > 100 | > 100 |  |  | COc1ccc(-c2ccccc(O)c2=O)cc1 | 35.9 | 2.87 | 57 | 620 | > 100 |
| > 20 | > 2500 | 0.42 | > 2500 | 811 | > 2500 | > 1 | > 100 | > 100 | > 100 | > 100 | > 100 |  |  | COc1ccc(OC)c(-c2ccccc(O)c2=O)c1 | 14.1 | 3.05 | 46.6 | 760 | > 100 |
